Converted amounts (≈) assume the structure as drawn.
Experiments:
[1] = test system: Klebsiella pneumoniae; test: Antibacterial activity against Klebsiella pneumoniae HK11750/08 clinical isolate after 24 hrs by microdilution assay; assay type: functional; conditions: HK11750/08, 24 h
[2] = test system: K562; test: Induction of apoptosis in human K562 cells assessed as caspase 3/7 activity after 24 hrs by caspase-glo luminescent assay; assay type: cell-based; conditions: K562, 24 h
Method in brief: (§1)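 Cells were seeded at 500 per well in their growth media and exposed to 12 concentrations from 40 µM to 1 nM, delivered from DMSO, in triplicate. After 24 h, caspase-3/7 activity was read by Caspase-Glo luminescence. Data were normalized and ED50 was fitted by variable-slope nonlinear regression.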

[3] = test system: HepG2; test: Cytotoxicity against human HepG2 cells assessed as reduction in cell viability after 48 hrs by ATPlite-based luminescent assay; conditions: HepG2, 48 h
Method in brief: (§2)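 Cells were grown […] with 10% FBS, glutamax, NEAA and pen/strep at 37 °C, 5% CO2. Media were DMEM for RPE-1, HepG2 and BJ (BJ plus 10 ng/ml bFGF), F-12K for PC3, and IMDM for K562/HL-60. Cells were seeded at 500 per well and dosed from DMSO at 12 concentrations, 40 µM to 1 nM, in triplicate. After 48 h, intracellular ATP was read by luminescence. ED50 was obtained by variable-slope nonlinear regression.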

[4] = test system: Klebsiella pneumoniae; test: Antibacterial activity against Klebsiella pneumoniae HK11750/08 clinical isolate after 48 hrs by microdilution assay; assay type: functional; conditions: HK11750/08, 48 h
[5] = test system: Klebsiella pneumoniae; test: Antibacterial activity against Klebsiella pneumoniae HK14368/08 clinical isolate after 48 hrs by microdilution assay; assay type: functional; conditions: HK14368/08, 48 h
[6] = test system: Enterococcus sp.; test: Antibacterial activity against Enterococcus sp. HK14365/08 clinical isolate after 48 hrs by microdilution assay; assay type: functional; conditions: HK14365/08, 48 h
[7] = test system: Staphylococcus epidermidis; test: Antibacterial activity against Staphylococcus epidermidis HK6966/08 clinical isolate after 24 hrs by microdilution assay; assay type: functional; conditions: HK6966/08, 24 h
[8] = test system: PC-3; test: Cytotoxicity against human PC3 cells assessed as reduction in cell viability after 48 hrs by ATPlite-based luminescent assay; conditions: PC-3, 48 h; method in brief: as §2
[9] = test system: Staphylococcus aureus; test: Antibacterial activity against Staphylococcus aureus ATCC 6538 after 48 hrs by microdilution assay; assay type: functional; conditions: ATCC 6538, 48 h
[10] = test system: Staphylococcus aureus; test: Antibacterial activity against Staphylococcus aureus ATCC 6538 after 24 hrs by microdilution assay; assay type: functional; conditions: ATCC 6538, 24 h
[11] = test system: TERT-RPE1; test: Induction of apoptosis in human RPE1 cells assessed as caspase 3/7 activity after 24 hrs by caspase-glo luminescent assay; assay type: cell-based; conditions: RPE-1, 24 h; method in brief: as §1
[12] = test system: Klebsiella pneumoniae; test: Antibacterial activity against Klebsiella pneumoniae HK14368/08 clinical isolate after 24 hrs by microdilution assay; assay type: functional; conditions: HK14368/08, 24 h
[13] = test system: K562; test: Cytotoxicity against human K562 cells assessed as reduction in cell viability after 48 hrs by ATPlite-based luminescent assay; conditions: K562, 48 h; method in brief: as §2
[14] = test system: HL-60; test: Induction of apoptosis in human HL60 cells assessed as caspase 3/7 activity after 24 hrs by caspase-glo luminescent assay; assay type: cell-based; conditions: HL-60, 24 h; method in brief: as §1
[15] = test system: HepG2; test: Induction of apoptosis in human HepG2 cells assessed as caspase 3/7 activity after 24 hrs by caspase-glo luminescent assay; assay type: cell-based; conditions: HepG2, 24 h; method in brief: as §1
[16] = test system: Escherichia coli; test: Antibacterial activity against Escherichia coli ATCC 8739 after 24 hrs by microdilution assay; assay type: functional; conditions: ATCC 8739, 24 h
Method in brief: (§3)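 Broth microdilution in Mueller-Hinton medium buffered to pH 7.4 (±0.2), with DMSO as diluent at no more than 2% final. Compounds were tested as 2-fold serial dilutions from 2000 to 0.488 µmol/l. The inoculum was 0.5 McFarland (1.5×10^8 cfu/ml). Plates were held at 37 °C and read visually at 24 and 48 h. MIC was taken as 95% growth inhibition versus control, determined twice in duplicate.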

[17] = test system: Staphylococcus epidermidis; test: Antibacterial activity against Staphylococcus epidermidis HK6966/08 clinical isolate after 48 hrs by microdilution assay; assay type: functional; conditions: HK6966/08, 48 h
[18] = test system: PC-3; test: Induction of apoptosis in human PC3 cells assessed as caspase 3/7 activity after 24 hrs by caspase-glo luminescent assay; assay type: cell-based; conditions: PC-3, 24 h; method in brief: as §1
[19] = test system: MCF7; test: Cytotoxicity against human MCF7 cells assessed as reduction in cell viability after 48 hrs by ATPlite-based luminescent assay; conditions: MCF7, 48 h
[20] = test system: HL-60; test: Cytotoxicity against human HL60 cells assessed as reduction in cell viability after 48 hrs by ATPlite-based luminescent assay; conditions: HL-60, 48 h; method in brief: as §2
[21] = test system: Pseudomonas aeruginosa; test: Antibacterial activity against Pseudomonas aeruginosa ATCC 9027 after 48 hrs by microdilution assay; assay type: functional; conditions: ATCC 9027, 48 h; method in brief: as §3
[22] = test system: Pseudomonas aeruginosa; test: Antibacterial activity against Pseudomonas aeruginosa ATCC 9027 after 24 hrs by microdilution assay; assay type: functional; conditions: ATCC 9027, 24 h; method in brief: as §3
[23] = test system: Escherichia coli; test: Antibacterial activity against Escherichia coli ATCC 8739 after 48 hrs by microdilution assay; assay type: functional; conditions: ATCC 8739, 48 h; method in brief: as §3
[24] = test system: Staphylococcus aureus; test: Antibacterial activity against methicillin-resistant Staphylococcus aureus HK5996/08 clinical isolate after 24 hrs by microdilution assay; assay type: functional; conditions: HK5996/08, 24 h
[25] = test system: BJ; test: Cytotoxicity against human BJ cells assessed as reduction in cell viability after 48 hrs by ATPlite-based luminescent assay; method in brief: as §2
[26] = test system: TERT-RPE1; test: Cytotoxicity against human RPE1 cells assessed as reduction in cell viability after 48 hrs by ATPlite-based luminescent assay; conditions: RPE-1, 48 h; method in brief: as §2
[27] = test system: Enterococcus sp.; test: Antibacterial activity against Enterococcus sp. HK14365/08 clinical isolate after 24 hrs by microdilution assay; assay type: functional; conditions: HK14365/08, 24 h
[28] = test system: Staphylococcus aureus; test: Antibacterial activity against methicillin-resistant Staphylococcus aureus HK5996/08 clinical isolate after 48 hrs by microdilution assay; assay type: functional; conditions: HK5996/08, 48 h

| Compound | MIC95 [1] | IC50 [2] | IC50 [3] | MIC95 [4] | MIC95 [5] | MIC95 [6] | MIC95 [7] | IC50 [8] | MIC95 [9] | MIC95 [10] | IC50 [11] | MIC95 [12] | IC50 [13] | IC50 [14] | IC50 [15] | MIC95 [16] | MIC95 [17] | IC50 [18] | IC50 [19] | IC50 [20] | further results |
| --- | --- | --- | --- | --- | --- | --- | --- | --- | --- | --- | --- | --- | --- | --- | --- | --- | --- | --- | --- | --- | --- |
| O=C1OCC(c2ccc3c(c2)OCO3)=C1c1ccc2c(c1)OCO2 | > 125 µM | > 40 µM | > 40 µM | > 125 µM | > 125 µM | > 125 µM | > 125 µM | > 40 µM | > 125 µM | > 125 µM | > 40 µM | > 125 µM | 16 µM | > 40 µM | > 40 µM | > 125 µM | > 125 µM | > 40 µM | > 40 µM | 17.4 µM | MIC95 [21]: > 125 µM; MIC95 [22]: > 125 µM; MIC95 [23]: > 125 µM; MIC95 [24]: > 125 µM; IC50 [25]: > 40 µM; IC50 [26]: 35.5 µM; MIC95 [27]: > 125 µM; MIC95 [28]: > 125 µM |
| O=C1OCC(c2ccc(C(F)(F)F)cc2)=C1c1c[nH]c2ccccc12 | > 125 µM | > 40 µM | > 40 µM | > 125 µM | > 125 µM | > 125 µM | > 125 µM | > 40 µM | > 125 µM | > 125 µM | 1.54 µM | > 125 µM | 0.26 µM | 2.94 µM | > 40 µM | > 125 µM | > 125 µM | > 40 µM | > 40 µM | 0.67 µM | MIC95 [21]: > 125 µM; MIC95 [22]: > 125 µM; MIC95 [23]: > 125 µM; MIC95 [24]: > 125 µM; IC50 [25]: > 40 µM; IC50 [26]: 0.87 µM; MIC95 [27]: > 125 µM; MIC95 [28]: > 125 µM |
| O=C1OCC(c2ccccc2)=C1c1cccc(C(F)(F)F)c1 | > 500 µM | > 40 µM | > 40 µM | > 500 µM | > 500 µM | > 500 µM | 31.2 µM (≈ 9.51 µg/mL) | > 40 µM | 15.6 µM (≈ 4.75 µg/mL) | 15.6 µM (≈ 4.75 µg/mL) | > 40 µM | > 500 µM | > 40 µM | > 40 µM | > 40 µM | > 500 µM | 31.2 µM (≈ 9.51 µg/mL) | > 40 µM | > 40 µM | > 40 µM | MIC95 [21]: > 500 µM; MIC95 [22]: > 500 µM; MIC95 [23]: > 500 µM; MIC95 [24]: 62.5 µM (≈ 19 µg/mL); IC50 [25]: > 40 µM; IC50 [26]: > 40 µM; MIC95 [27]: > 500 µM; MIC95 [28]: 62.5 µM (≈ 19 µg/mL) |
